The results in this text go back to ChEMBL document CHEMBL1781906, “New quinolin-4-yl-1,2,3-triazoles carrying amides, sulphonamides and amidopiperazines as potential antitubercular agents” (2011).

In brackets after ≈: the same amount, converted by molar mass.

Type in all cases: functional
One experiment relates to Pseudomonas aeruginosa. Briefly: Antibacterial activity against Pseudomonas aeruginosa ATCC 27853 after 18 to 24 hrs by […].
Another experiment concerns Klebsiella pneumoniae. Kind of experiment: Antibacterial activity against Klebsiella pneumoniae after 18 to 24 hrs by […].
For another experiment, the system named is Streptococcus pyogenes. Kind of experiment: Antibacterial activity against Streptococcus pyogenes after 18 to 24 hrs by serial plate dilution method.
In a further experiment the test system is Staphylococcus aureus. Briefly: Antibacterial activity against Staphylococcus aureus ATCC 25923 after 18 to 24 hrs by serial plate dilution method.
For experiment [1], the system named is Mycobacterium tuberculosis. Briefly: Antimycobacterial activity against Mycobacterium tuberculosis H37Rv ATCC 27294 after 7 days by resazurin method. The note with it: H37Rv ATCC 27294, 168 h. Put shortly:
(§1)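 H37Rv was grown in Middlebrook 7H9 broth with 10% OADC, diluted to McFarland 2 in the same medium, and added to fresh medium in 96-well plates with compound. Compounds were tested at 1, 10 and 100. The dye turned pink in controls after […] at 37 °C.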

In experiment [2] the test system is Mycolicibacterium smegmatis. Kind of experiment: Antimycobacterial activity against Mycobacterium smegmatis ATCC 19420 after 7 days by resazurin method. The settings on record: ATCC 19420, 168 h. In short, it runs like this:
(§2)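 MIC was determined by resazurin microplate assay. Resazurin turns from blue to pink when reduced by viable cells, and wells with no colour change were scored as inhibited. Isoniazid and rifampicin were reference drugs.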

For another experiment, the system named is Escherichia coli. Kind of experiment: Antibacterial activity against Escherichia coli ATCC 25922 after 18 to 24 hrs by […].
Experiment [3] concerns Mycobacterium tuberculosis. Kind of experiment: Antimycobacterial activity against Mycobacterium tuberculosis H37Rv ATCC 27294 assessed as inhibition of bacterial growth at 1 to 100 ug/ml after 7 days by resazurin method. Put shortly:
as §1

For experiment [4], the system named is Mycolicibacterium fortuitum. Briefly: Antimycobacterial activity against Mycobacterium fortuitum ATCC 19542 after 7 days by resazurin method. The settings on record: ATCC 19542, 168 h. Put shortly: as §2

As for `O=C(O)c1cn(C2CC2)c2cc(N3CCNCC3)c(F)cc2c1=O` [CIPROFLOXACIN], the MIC in the experiment with Pseudomonas aeruginosa was 0.4 µg/mL (≈ 1.21 µM); with Klebsiella pneumoniae it was 0.05 µg/mL (≈ 0.151 µM); against Streptococcus pyogenes it was 0.4 µg/mL (≈ 1.21 µM); in the experiment with Staphylococcus aureus it was 1 µg/mL (≈ 3.02 µM).

As for `COc1ccc2nc(C)cc(-n3cc(CN4CCN(C(C)=O)CC4)nn3)c2c1`, the minimum inhibitory concentration (MIC) in [1] was 0.625 µg/mL (≈ 1.64 µM); in the experiment with Pseudomonas aeruginosa it was 0.2 µg/mL (≈ 0.526 µM); in experiment [2], 10 µg/mL (≈ 26.3 µM); in the experiment with Escherichia coli it was 0.1 µg/mL (≈ 0.263 µM); with Klebsiella pneumoniae it was 0.1 µg/mL (≈ 0.263 µM); in the experiment with Streptococcus pyogenes, 0.2 µg/mL (≈ 0.526 µM). Also, the MIC was determined as 0.4 µg/mL (≈ 1.05 µM) against Staphylococcus aureus and 100 µg/mL (≈ 263 µM) in experiment [4]. The “inhibition (INH)” value in experiment [3] was found to be 95%.

On to `COc1ccc(C(=O)NCc2cn(-c3cc(C)nc4ccc(OC)cc34)nn2)cc1`, for which the MIC in [1] was 0.625 µg/mL (≈ 1.55 µM); in the experiment on Pseudomonas aeruginosa, 0.4 µg/mL (≈ 0.991 µM); in experiment [2] it was 5 µg/mL (≈ 12.4 µM); against Escherichia coli, 0.1 µg/mL (≈ 0.248 µM); against Klebsiella pneumoniae it was 0.1 µg/mL (≈ 0.248 µM); against Streptococcus pyogenes, 0.4 µg/mL (≈ 0.991 µM). Further, the MIC with Staphylococcus aureus was found to be 0.8 µg/mL (≈ 1.98 µM); in experiment [4] it was 10 µg/mL (≈ 24.8 µM). Further, the “inhibition (INH)” value in [3] was 95%.

As for `CCc1ccc(S(=O)(=O)NCc2cn(-c3cc(C)nc4ccc(OC)cc34)nn2)cc1`, the minimum inhibitory concentration (MIC) in experiment [1] turned out to be 100 µg/mL (≈ 229 µM); in the experiment with Pseudomonas aeruginosa it was 12.5 µg/mL (≈ 28.6 µM); in experiment [2] it was 100 µg/mL (≈ 229 µM); with Escherichia coli, 6.25 µg/mL (≈ 14.3 µM); with Klebsiella pneumoniae it was 6.25 µg/mL (≈ 14.3 µM); against Streptococcus pyogenes, 6.25 µg/mL (≈ 14.3 µM). Besides, the minimum inhibitory concentration (MIC) stood at 6.25 µg/mL (≈ 14.3 µM) against Staphylococcus aureus and 100 µg/mL (≈ 229 µM) in experiment [4].

As to `COc1ccc2nc(C)cc(-n3cc(CN4CCN(C(=O)c5ccc(Cl)c(Cl)c5)CC4)nn3)c2c1`, the MIC in experiment [1] is 5 µg/mL (≈ 9.78 µM); in the experiment on Pseudomonas aeruginosa, 0.8 µg/mL (≈ 1.56 µM); in experiment [2], 100 µg/mL (≈ 196 µM); with Escherichia coli, 3.12 µg/mL (≈ 6.1 µM); in the experiment on Klebsiella pneumoniae, 0.8 µg/mL (≈ 1.56 µM); against Streptococcus pyogenes, 0.8 µg/mL (≈ 1.56 µM). Moreover, the MIC with Staphylococcus aureus turned out to be 6.25 µg/mL (≈ 12.2 µM); in experiment [4], 100 µg/mL (≈ 196 µM). In addition, the “inhibition (INH)” value in [3] came out at 85%.

For `COc1ccc2nc(C)cc(-n3cc(CNC(=O)c4ccc(C(F)(F)F)cc4)nn3)c2c1`, the MIC was determined as 0.625 µg/mL (≈ 1.42 µM) in experiment [1]; 0.4 µg/mL (≈ 0.906 µM) against Pseudomonas aeruginosa; 10 µg/mL (≈ 22.7 µM) in experiment [2]; 0.4 µg/mL (≈ 0.906 µM) against Escherichia coli; 0.2 µg/mL (≈ 0.453 µM) against Klebsiella pneumoniae; 0.2 µg/mL (≈ 0.453 µM) in the experiment on Streptococcus pyogenes. The minimal inhibitory concentration (MIC) worked out at 0.4 µg/mL (≈ 0.906 µM) in the experiment with Staphylococcus aureus and 5 µg/mL (≈ 11.3 µM) in experiment [4]. Besides, in experiment [3], the “inhibition (INH)” value was determined as 95%.

Regarding `COc1ccc(C(=O)N2CCN(Cc3cn(-c4cc(C)nc5ccc(OC)cc45)nn3)CC2)cc1`, the minimum inhibitory concentration (MIC) in experiment [1] worked out at 0.625 µg/mL (≈ 1.32 µM); against Pseudomonas aeruginosa, 3.12 µg/mL (≈ 6.6 µM); in experiment [2], 5 µg/mL (≈ 10.6 µM); with Escherichia coli, 0.4 µg/mL (≈ 0.846 µM); in the experiment on Klebsiella pneumoniae, 1.6 µg/mL (≈ 3.39 µM); with Streptococcus pyogenes it was 1.6 µg/mL (≈ 3.39 µM). Besides, the minimal inhibitory concentration (MIC) turned out to be 0.8 µg/mL (≈ 1.69 µM) in the experiment with Staphylococcus aureus and 10 µg/mL (≈ 21.2 µM) in experiment [4]. Besides, the “inhibition (INH)” value in [3] is recorded as 90%.

Turning to `CCc1ccc(C(=O)N2CCN(Cc3cn(-c4cc(C)nc5ccc(OC)cc45)nn3)CC2)cc1`, the minimum inhibitory concentration (MIC) in [1] amounted to 100 µg/mL (≈ 213 µM); in the experiment on Pseudomonas aeruginosa it was 6.25 µg/mL (≈ 13.3 µM); in experiment [2], 100 µg/mL (≈ 213 µM); in the experiment with Escherichia coli, 3.12 µg/mL (≈ 6.63 µM); in the experiment with Klebsiella pneumoniae, 3.12 µg/mL (≈ 6.63 µM); in the experiment with Streptococcus pyogenes, 6.25 µg/mL (≈ 13.3 µM). Moreover, the figures for the minimal inhibitory concentration (MIC) (with Staphylococcus aureus; in experiment [4]) were 6.25 µg/mL (≈ 13.3 µM) and 100 µg/mL (≈ 213 µM), respectively.

As to `COc1ccc2nc(C)cc(-n3cc(CN4CCN(C(=O)c5ccc(C)cc5)CC4)nn3)c2c1`, the MIC in experiment [1] was 100 µg/mL (≈ 219 µM); in the experiment on Pseudomonas aeruginosa, 12.5 µg/mL (≈ 27.4 µM); in experiment [2] it was 100 µg/mL (≈ 219 µM); against Escherichia coli, 6.25 µg/mL (≈ 13.7 µM); with Klebsiella pneumoniae, 12.5 µg/mL (≈ 27.4 µM); with Streptococcus pyogenes, 6.25 µg/mL (≈ 13.7 µM). The minimal inhibitory concentration (MIC) against Staphylococcus aureus came to 6.25 µg/mL (≈ 13.7 µM); in experiment [4] it was 100 µg/mL (≈ 219 µM).

Consider `CO[C@H]1/C=C/O[C@@]2(C)Oc3c(C)c(O)c4c(O)c(c(/C=N/N5CCN(C)CC5)c(O)c4c3C2=O)NC(=O)/C(C)=C\C=C\[C@H](C)[C@H](O)[C@@H](C)[C@@H](O)[C@@H](C)[C@H](OC(C)=O)[C@@H]1C` [RIFAMPIN], for which the values for the MIC in [1], in experiment [2] and in experiment [4] were 0.5 µg/mL (≈ 0.608 µM), 1.5 µg/mL (≈ 1.82 µM) and 1.5 µg/mL (≈ 1.82 µM), respectively. Further, the “inhibition (INH)” value in experiment [3] stood at 95%.

For `COc1ccc2nc(C)cc(-n3cc(CN4CCN(C(=O)c5ccccc5Cl)CC4)nn3)c2c1`, the minimum inhibitory concentration (MIC) in experiment [1] came to 10 µg/mL (≈ 21 µM); with Pseudomonas aeruginosa, 3.12 µg/mL (≈ 6.54 µM); in experiment [2] it was 100 µg/mL (≈ 210 µM); with Escherichia coli, 6.25 µg/mL (≈ 13.1 µM); in the experiment on Klebsiella pneumoniae, 3.12 µg/mL (≈ 6.54 µM); in the experiment with Streptococcus pyogenes, 3.12 µg/mL (≈ 6.54 µM). For the same molecule, the figures for the MIC (with Staphylococcus aureus; in [4]) were 3.12 µg/mL (≈ 6.54 µM) and 100 µg/mL (≈ 210 µM), respectively.

Turning to `NNC(=O)c1ccncc1` [ISONIAZID], the values for the minimum inhibitory concentration (MIC) in experiment [1], in [2] and in experiment [4] were 0.7 µg/mL (≈ 5.1 µM), 50 µg/mL (≈ 365 µM) and 12.5 µg/mL (≈ 91.1 µM), respectively. Besides, the “inhibition (INH)” value in experiment [3] is 95%.
